Legend:
L1210 [1] = assay: Compound was tested for its ability to inhibit L1210 cell growth after 72 hr at 500 uM concentration; assay type: functional; conditions: Mus musculus, L1210, 72 h
In short: (§1)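 L1210 cells are grown as stationary suspension cultures in Fishers medium with 10% heat-inactivated horse serum. Drug exposure is continuous for 72 h. Cell number is counted with a Coulter counter. Percent inhibition is calculated against untreated control cultures.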

L1210 [2] = assay: Compound was tested for its ability to inhibit L1210 cell growth after 72 hr at 1000 uM concentration; assay type: functional; conditions: Mus musculus, L1210, 72 h; in short: as §1
[3] = biological target: T1, Uridine-cytidine kinase 1 (Mus musculus) (UniProt P52623); assay: Inhibition of uridine kinase from L1210 cells was evaluated by measuring the retention of phosphorylated product on DE81 filter papers at 1000 uM; assay type: functional, cell-based
T1 sequence (whole entry): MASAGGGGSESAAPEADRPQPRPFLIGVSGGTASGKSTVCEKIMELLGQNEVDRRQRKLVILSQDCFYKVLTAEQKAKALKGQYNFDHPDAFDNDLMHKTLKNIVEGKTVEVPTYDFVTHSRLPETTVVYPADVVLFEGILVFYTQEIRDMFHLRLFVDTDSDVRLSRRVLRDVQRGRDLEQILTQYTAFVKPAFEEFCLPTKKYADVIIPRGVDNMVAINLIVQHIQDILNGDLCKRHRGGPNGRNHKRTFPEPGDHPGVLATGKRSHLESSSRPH

[4] = biological target: T1, Uridine-cytidine kinase 1 (Mus musculus); assay: Inhibition of uridine kinase from L1210 cells was evaluated by measuring the retention of phosphorylated product on DE81 filter papers at 100 uM; assay type: functional, cell-based
L1210 [5] = assay: Compound was tested for its ability to inhibit L1210 cell growth after 72 hr at 100 uM concentration; assay type: functional; conditions: Mus musculus, L1210, 72 h; in short: as §1
[6] = biological target: T2, Uridine-cytidine kinase 1 (Mus musculus, UniProt P52623); assay: Binding affinity to uridine kinase from L1210. was determined from the dixon plot
T2 sequence (P52623 whole entry): T1 sequence (whole entry)
In short: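 Uridine kinase from L1210 cells. Uridine is used at 10, 40 and 200 μM, with inhibitor at 1, 0.5, 0.2 and 0.1 mM. Ki is taken from Dixon plots.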

L1210 [7] = assay: Compound was tested for its ability to inhibit L1210 cell growth after 72 hr at 0.03 uM concentration; assay type: functional; conditions: Mus musculus, L1210, 72 h; in short: as §1

| Structure (SMILES) | inhibition at 500 µM (L1210 [1]) | inhibition at 1000 µM (L1210 [2]) | inhibition [3] | inhibition [4] | inhibition at 100 µM (L1210 [5]) | Ki [6] | inhibition at 0.03 µM (L1210 [7]) |
| --- | --- | --- | --- | --- | --- | --- | --- |
| O=c1ccn([C@@H]2C=C(CO)[C@@H](O)[C@H]2O)c(=O)[nH]1 | 12% | 36% | 78% | 35% | 2% |  |  |
| Nc1ccn([C@@H]2C=C(CO)[C@@H](O)[C@H]2O)c(=O)n1 | 96% | 99% | 89% | 57% | 99% | 60 µM | 58% |
